In ChEMBL document CHEMBL1127738, “14 alpha,14' beta-[Dithiobis[(2-oxo-2,1-ethanediyl)imino]]bis (7,8-dihydromorphinone) and 14 alpha,14' beta-[dithiobis[(2-oxo-2,1- ethanediyl)imino]]bis[7,8-dihydro-N-(cyclopropylmethyl)normorphinone]: chemistry and opioid binding properties” (J Med Chem, 1994) one finds Activity, IC50 and inhibition data, which are given here for five molecules.

The target of test [1] is Mu-type opioid receptor (Bos taurus) (UniProt P79350). Briefly: Evaluation for the ability of mu opioid to protect the [3H]DAMGO binding site from alkylation.
Sequence of Mu-type opioid receptor (Bos taurus) (P79350 whole entry): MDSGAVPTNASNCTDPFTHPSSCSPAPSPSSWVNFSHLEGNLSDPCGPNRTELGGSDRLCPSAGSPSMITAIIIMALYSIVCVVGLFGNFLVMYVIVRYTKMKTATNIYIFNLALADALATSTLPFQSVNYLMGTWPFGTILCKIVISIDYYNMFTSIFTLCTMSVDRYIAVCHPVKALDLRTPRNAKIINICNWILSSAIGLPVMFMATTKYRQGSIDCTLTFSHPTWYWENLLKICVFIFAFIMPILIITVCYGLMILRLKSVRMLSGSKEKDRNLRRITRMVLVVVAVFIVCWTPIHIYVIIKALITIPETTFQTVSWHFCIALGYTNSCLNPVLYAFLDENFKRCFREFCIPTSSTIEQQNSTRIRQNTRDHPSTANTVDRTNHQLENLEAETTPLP
The next test addresses Mu-type opioid receptor (Bos taurus, UniProt P79350). Briefly: Evaluation for the inhibition of mu opioid binding to bovine striatal membranes by the affinity ligand 0.25 nM [3H]DAMGO radiolabeled opioid. The arrangement: species or system Striatum, Membrane. The gist of the method:
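Competition binding on bovine striatal membranes: twelve compound concentrations with radioligand in 1 mL of 50 mM Tris-HCl pH 7.5 at 25 °C, with 5 mM MgCl2 and 0.1 mM PMSF. Incubation was 60 min for [3H]DAMGO and [3H]U69,593 and 4 h for [3H]pCl-DPDPE. […] Filtration used PEI-soaked filters for the κ and δ ligands. Mean IC50 ± SE, three experiments.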

In test [2] the target is Mu-type opioid receptor (Bos taurus) (UniProt P79350). The experiment in a line: Effect of DTT on Wash-Resistant Inhibition of [3H]DAMGO by 10 nM. In outline:
(§1)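 They were then given 40 mM DTT for 10 min at 4 °C in 2 mL of 50 mM Tris-HCl pH 7.5, followed by four centrifugal washes. […] Results are % of control without ligand or DTT; mean ± SE, three experiments in triplicate.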

The target of test [3] is Delta-type opioid receptor (Homo sapiens) (UniProt P41143). The experiment in a line: Evaluation for the ability of delta opioids to protect the [3H]DAMGO binding site from alkylation. The conditions noted are these: Bos taurus. In outline: (§2)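 Protection assay on TPCK-pretreated calf striatal membranes. Membranes were preincubated with 100 nM protecting opioid in 50 mM Tris-HCl pH 7.5 for 30 min at 37 °C. The disulfide ligand (40 or 80 nM) was then added for 2 min at 37 °C in 2 mL. After four centrifugal washes, 0.25 nM [3H]DAMGO binding was measured. Results are % of untreated control; mean ± SE, three experiments in triplicate.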
Sequence of Delta-type opioid receptor (Homo sapiens) (P41143 whole entry): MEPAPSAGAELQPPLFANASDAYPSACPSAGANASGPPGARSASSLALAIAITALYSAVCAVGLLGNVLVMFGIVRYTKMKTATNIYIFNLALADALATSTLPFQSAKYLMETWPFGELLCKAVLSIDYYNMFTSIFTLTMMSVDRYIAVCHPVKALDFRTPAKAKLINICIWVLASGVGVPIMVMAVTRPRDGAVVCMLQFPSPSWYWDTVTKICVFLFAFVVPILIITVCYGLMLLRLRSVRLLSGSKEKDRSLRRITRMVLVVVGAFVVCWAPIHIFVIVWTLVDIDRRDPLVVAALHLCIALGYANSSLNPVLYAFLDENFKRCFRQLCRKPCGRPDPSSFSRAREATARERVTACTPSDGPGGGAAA

The target in test [4] is Kappa-type opioid receptor (Homo sapiens) (UniProt P41145). The experiment in a line: Evaluation for the ability of kappa opioids to protect the [3H]-DAMGO binding site from alkylation. The settings on record: Bos taurus. The gist of the method:
as §2

Test [5] concerns the target Mu-type opioid receptor (Bos taurus) (UniProt P79350). Briefly: Evaluation for the ability of mu opioids to protect the [3H]DAMGO binding site from alkylation. In outline:
as §2

Test [6] shares this target. The experiment in a line: Effect of DTT on Wash-Resistant Inhibition of [3H]DAMGO at 10 nM of the compound. The gist of the method:
as §1

Square brackets hold non-standard residues; d marks the D form. Peptide text beside a SMILES is read from it. * marks the point of attachment. Tyr(Nα,Nα-allyl2) = C=CCN(CC=C)[C@@H](Cc1ccc(O)cc1)C(=O)*; Aib = CC(C)(N)C(=O)O

Sequence of Mu-type opioid receptor (P79350 whole entry): as the sequence (P79350 whole entry) above
Sequence of Kappa-type opioid receptor (Homo sapiens) (P41145 whole entry): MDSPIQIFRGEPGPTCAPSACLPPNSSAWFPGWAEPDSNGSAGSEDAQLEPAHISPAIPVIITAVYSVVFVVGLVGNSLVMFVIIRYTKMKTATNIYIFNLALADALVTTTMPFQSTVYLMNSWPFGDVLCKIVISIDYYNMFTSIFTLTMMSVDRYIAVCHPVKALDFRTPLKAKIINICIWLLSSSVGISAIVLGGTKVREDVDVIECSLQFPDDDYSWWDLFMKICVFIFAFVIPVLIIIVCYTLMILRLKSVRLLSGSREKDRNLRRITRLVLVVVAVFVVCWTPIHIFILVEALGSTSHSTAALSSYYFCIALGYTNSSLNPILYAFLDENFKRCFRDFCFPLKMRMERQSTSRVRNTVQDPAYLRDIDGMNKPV

In test [1], `C=CCN(CC=C)[C@@H](Cc1ccc(O)cc1)C(=O)NC(C)(C)C(=O)NC(C)(C)C(=O)N[C@@H](Cc1ccccc1)C(=O)N[C@@H](CC(C)C)C(=O)O` ({Tyr(Nα,Nα-allyl2)}-[Aib][Aib]FL-OH) came in with an Activity of 24.
With `O=C(CSSCC(=O)N[C@@]12CCC(=O)[C@@H]3Oc4c(O)ccc5c4[C@@]31CCN(CC1CC1)[C@@H]2C5)N[C@@]12CCC(=O)[C@@H]3Oc4c(O)ccc5c4[C@@]31CCN(CC1CC1)[C@@H]2C5`, the IC50 at Mu-type opioid receptor turned out to be 3.29 nM. Also, in test [2], the inhibition was 63%. Moreover, the Activity came to 25 in test [3] and 30 in test [4].
Molecule `Oc1ccc2c3c1O[C@H]1c4[nH]c5ccccc5c4C[C@@]4(O)[C@@H](C2)N(CC2CC2)CC[C@]314` displayed an Activity in test [1] of 25.
In test [5], `CN1CC[C@]23c4c5ccc(O)c4O[C@H]2C(=O)CC[C@@]3(NC(=O)CSSCC(=O)N[C@@]23CCC(=O)[C@@H]4Oc6c(O)ccc7c6[C@@]42CCN(C)[C@@H]3C7)[C@H]1C5` yielded an Activity of 25. In test [6], this molecule registered an inhibition of 50%. Further, the IC50 at Mu-type opioid receptor worked out at 0.4 nM.
Take `CN1CC[C@]23c4c5ccc(O)c4O[C@H]2[C@@H](O)C=C[C@H]3[C@H]1C5`: the Activity in test [1] turned out to be 67.
